Measurements published in ChEMBL document CHEMBL3877291, “Structure-guided design of novel Trypanosoma brucei Methionyl-tRNA synthetase inhibitors” (Eur J Med Chem, 2016).

Legend:
[1] = Inhibition of Trypanosoma brucei methionyl tRNA synthetase preincubated for 15 mins followed by L-methionine substrate addition measured after 120 mins by ATP- depletion chemiluminescence assay
Procedure, shortened: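 Triplicate. Compound pre-incubated 15 min at room temperature with 50 nM TbMetRS, 200 µg/mL E. coli tRNA, 0.1 U/mL pyrophosphatase, 0.2 mM spermine, BSA, DTT, 25 mM HEPES-KOH pH 7.9, 10 mM MgCl2, 50 mM KCl, 2% DMSO. Started with 100 nM ATP and 32 µM L-methionine; after 120 min, Kinase-Glo luminescence read. IC50 from sigmoidal dose-response fit.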

[2] = Cytotoxicity against human CRL-1855 cells assessed as cell viability after 48 hrs by alamar blue assay; type: toxicity, cell-based
Procedure, shortened: (§1)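 CRL-1855 cells grown in RPMI and HepG2 cells in DMEM/F-12, both with 10% FBS, penicillin and streptomycin. Plated at 5 × 10^3 per well with serial compound dilutions in quadruplicate for 48 h. Alamar Blue added for a further 4 h at 37 °C, 5% CO2. OD570–600 viability referenced to untreated cells.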

Trypanosoma brucei [3] = experiment: Binding affinity to Trypanosoma brucei methionyl-tRNA synthetase assessed as change in melting temperature at 100 uM by SYPRO orange dye based thermal shift assay
Procedure, shortened: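 TbMetRS in 100 mM HEPES pH 7.5, 100 mM NaCl, 10 mM ATP-Mg with SYPRO Orange; compound at 100 µM final. Fluorescence measured in triplicate from 25 to 90 °C in 0.2 °C steps. Tm taken as the temperature of the first-derivative maximum.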

[4] = Cytotoxicity against human HepG2 cells assessed as cell viability after 48 hrs by alamar blue assay; type: toxicity, cell-based; procedure, shortened: as §1
Trypanosoma brucei [5] = experiment: Antitrypanosomal activity against Trypanosoma brucei 427 bloodstream forms assessed as parasitic growth inhibition after 48 hrs by alamar blue assay; type: functional; settings: Trypanosoma brucei, 427, 48 h
Procedure, shortened: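 Bloodstream-form strain 427 trypomastigotes cultured in HMI-9 with 10% FBS, penicillin and streptomycin at 37°C, 5% CO2. Seeded at 1 × 10^4 per well, serial compound dilutions from 20 mM DMSO stocks, triplicate. Growth read with Alamar Blue at 48 h; pentamidine run as positive control in each assay.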

[6] = AUC in mouse at 50 mg/kg, administered through oral gavage by LC-MS analysis; type: ADME, organism-based; settings: in vivo
Procedure, shortened: (§2)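 Mice dosed by oral gavage at 50 mg/kg in 0.2 mL vehicle (7% tween80, 3% ethanol, 5% DMSO, 0.9% saline); plasma compound levels followed to give Cmax and AUC.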

[7] = Selectivity index, ratio of EC50 for human CRL-1855 cells to EC50 for Trypanosoma brucei 427 bloodstream forms; type: toxicity, cell-based; settings: read-out: Ratio EC50
[8] = Cmax in mouse at 50 mg/kg, administered through oral gavage by LC-MS analysis; type: ADME, organism-based; set-up: dose 50 mg/kg, route oral; settings: in vivo; procedure, shortened: as §2
Trypanosoma brucei [9] = experiment: (§3) Inhibition of Trypanosoma brucei 427 recombinant full length N-terminal 6His-tagged methionyl tRNA synthetase expressed in Escherichia coli assessed as decrease in incorporation of [3H]L-methionine into tRNA at 1 uM preincubated for 15 mins followed by Escherichia coli tRNA addition measured after 120 mins by scintillation counting method
Trypanosoma brucei [10] = experiment: as §3, with “at 10” for “at 1”

Row | IC50 [1] [nM] | ΔTm (Trypanosoma brucei [3]) [°C] | EC50 (Trypanosoma brucei [5]) [nM] | Compound | also measured
1 | 60 | 7.2 | 1400 | O=C(Cc1cc(Cl)cc(Cl)c1)N1CCCC(c2nc3cc(Cl)ccc3[nH]2)C1 (stereo not given) | EC50 at 48 h [2]: 22800 nM; EC50 at 48 h [4]: 35400 nM
2 | 192 | 13.1 | 999 | Clc1cc(Cl)cc(CN[C@@H]2CCCN(c3nc4nc(Cl)ccc4[nH]3)C2)c1 | –
3 | 2170 | 6.4 | 15300 | Clc1cc(Cl)cc(CNC2CN(c3nc4nc(Cl)ccc4[nH]3)C2)c1 | –
4 | – | – | – | CCN(CC)CCCC(C)Nc1c2ccc(Cl)cc2nc2ccc(OC)cc12 (stereo not given) [QUINACRINE] | EC50 at 48 h [2]: 2120 nM; EC50 at 48 h [4]: 11900 nM
5 | < 50 | 12.8 | 307 | Clc1cc(Cl)cc(CNCCCc2nc3ccc(Cl)nc3[nH]2)c1 | EC50 at 48 h [2]: 45700 nM; EC50 at 48 h [4]: 45600 nM
6 | 196 | 7.5 | 8800 | Clc1cc(Cl)cc(CO[C@H]2CCCN(c3nc4nc(Cl)ccc4[nH]3)C2)c1 | –
7 | > 10000 | 6 | 3760 | Clc1cc(Cl)cc(CCN2CCCC(c3nc4nc(Cl)ccc4[nH]3)C2)c1 (stereo not given) | –
8 | 682 | 6.8 | 1810 | Clc1cc(Cl)cc(CNC2CCCCN(c3nc4nc(Cl)ccc4[nH]3)C2)c1 (stereo not given) | –
9 | 696 | 7.2 | 9010 | Clc1cc(Cl)cc(CN[C@@H]2CCN(c3nc4ccc(Cl)nc4[nH]3)C2)c1 | –
10 | < 50 | 18.4 | 82 | Clc1cc(Cl)cc(CNC2CCCN(c3nc4nc(Cl)ccc4[nH]3)C2)c1 (stereo not given) | EC50 at 48 h [2]: 46200 nM; EC50 at 48 h [4]: > 50000 nM
11 | 124 | 14.2 | 359 | Clc1cc(Cl)cc(CNC2CCCC(c3nc4nc(Cl)ccc4[nH]3)C2)c1 (stereo not given) | EC50 at 48 h [2]: 33100 nM; EC50 at 48 h [4]: 32300 nM
12 | 1050 | – | 1400 | Clc1cc(Cl)cc(CNCCSc2nc3nc(Cl)ccc3[nH]2)c1 | –
13 | 926 | 7.4 | 8810 | O=C(Cc1cc(Cl)cc(Cl)c1)N1CCCC(c2nc3c(Cl)cccc3[nH]2)C1 (stereo not given) | –
14 | < 50 | 11.4 | 1540 | Clc1cc(Cl)cc(CN[C@H]2CCN(c3nc4ccc(Cl)nc4[nH]3)C2)c1 | –
15 | > 10000 | 0 | > 20000 | O=C(N[C@H]1CCCN(c2nc3nc(Cl)ccc3[nH]2)C1)c1cc(Cl)cc(Cl)c1 | –
16 | < 50 | 19 | 39 | Clc1cc(Cl)cc(CN[C@H]2CCCN(c3nc4nc(Cl)ccc4[nH]3)C2)c1 | AUC [6]: 104 µM·h; EC50 at 48 h [2]: 29300 nM; EC50 at 48 h [4]: 49000 nM; selectivity ratio [7]: 751; Cmax [8]: 37.6 µM
17 | 4970 | 5.8 | 13300 | Clc1cc(Cl)cc(CNC2CCN(c3nc4nc(Cl)ccc4[nH]3)CC2)c1 | –
18 | 243 | 10.8 | 2150 | Clc1cc(Cl)cc(CNCCCc2nc3ccc(Cl)cc3[nH]2)c1 | –
19 | – | – | – | Cc1cc2cc(C(=O)N3CCCC(c4nc5ccccc5[nH]4)C3)ccc2o1 (stereo not given) | inhibition (Trypanosoma brucei [9]): 20%; inhibition (Trypanosoma brucei [10]): 78%
20 | 580 | 12.6 | 1950 | Clc1cc(Cl)cc(CNC2CCCC(c3nc4cc(Cl)ccc4[nH]3)C2)c1 (stereo not given) | –
21 | < 50 | 14.4 | 343 | Clc1cc(Cl)cc(NCC2CCCN(c3nc4nc(Cl)ccc4[nH]3)C2)c1 (stereo not given) | EC50 at 48 h [2]: 15400 nM; EC50 at 48 h [4]: 29200 nM
22 | > 10000 | 2.6 | > 20000 | O=C(Nc1cc(Cl)cc(Cl)c1)[C@H]1CCCN(c2nc3nc(Cl)ccc3[nH]2)C1 | –
23 | 288 | 7.8 | > 5000 | O=C(Cc1cc(Cl)cc(Cl)c1)N1CCCC(c2nc3ccccc3[nH]2)C1 (stereo not given) | –
24 | 106 | 13.1 | 580 | Clc1cc(Cl)cc(CN[C@@H]2CCC[C@H](c3nc4nc(Cl)ccc4[nH]3)C2)c1 | –

Row | Compound | IC50 [1] [nM] | ΔTm (Trypanosoma brucei [3]) [°C] | EC50 (Trypanosoma brucei [5]) [nM] | also measured
25 | N=C(N)c1ccc(OCCCCCOc2ccc(C(=N)N)cc2)cc1 [PENTAMIDINE] | – | – | 0.9 | –
